# Source: PubChem BioAssay (several laboratories)
# Hck Nef HTS: inhibitors of human Hck kinase activated by Nef; P08631; Recombinant Hck-YEEI plus Nef, Z-Lyte FRET kinase assay; hit rate 0.68% among 220,000; inhibition, % at 20 µM;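 active means Hck-Nef kinase inhibition above about 50%, limit read from the data; inactive means inhibition below that limit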
# TbHK1 inh: blocks Trypanosoma brucei hexokinase 1 activity; recombinant TbHK1, G6PDH-coupled NADH A340; inhibition, % at 10 µM; hit rate 0.11% among 220,000;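 active means inhibition of 50% or more in the single-dose primary screen; inactive means inhibition below 50%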
# 14-3-3 Bad inh: disrupts binding of bovine 14-3-3 zeta to phospho-Bad peptide. P63103. TR-FRET 14-3-3zeta/Dy647-pBad peptide displacement, 1 h. inhibition, % at 21.7 µM. hit rate 0.71% among 220,000;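 active means inhibition above about 70%, limit read from the data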
# Target sequence (P63103 whole entry, looked up): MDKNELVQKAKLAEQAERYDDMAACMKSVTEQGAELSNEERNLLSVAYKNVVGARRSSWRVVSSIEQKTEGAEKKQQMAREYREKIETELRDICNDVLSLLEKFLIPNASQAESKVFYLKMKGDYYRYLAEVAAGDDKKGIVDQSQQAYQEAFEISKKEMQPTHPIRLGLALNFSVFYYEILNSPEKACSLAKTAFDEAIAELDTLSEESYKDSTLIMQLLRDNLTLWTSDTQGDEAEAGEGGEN
# Mdm2 ligase inh: blocks human Mdm2 ubiquitin ligase activity | hit rate 0.11% among 210,000 | cell-based MDM2 ubiquitination luciferase reporter, 2 h; 0 = plate control, 100 = twice control, blank-subtracted | Q00987 | signal enhancement, % at 5 µM;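 active means signal enhancement of 30% or more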;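 further: luminescence tracks abundance of the self-degrading MDM2-luciferase fusion protein; higher signal means inhibition of MDM2 E3 ligase activity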
#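 Material: stable MDM2–luciferase fusion reporter cells / Quantity: 2000 cells/well / Dosing: single 5 µM compound dose, 0.2% final DMSO / Buffer or medium: DMEM / Schedule: 4 h cell settling then 2 h compound exposure, 37 °C / Detection: luminescence with SteadyLite reagent, 15 min at room temperature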
# Wee1 degr inh: human Wee1 degradation inhibition, primary screen; P30291; HeLa Luc-Wee1K328M stability, luciferase luminescence; 100% = proteasome inhibitor MG132 effect; reporter increase, % at 5 µM; hit rate 1.2% among 220,000; AID 1321;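 active means activation above the mean of all tested compounds plus 3 SD, set per screening run, cut at about 8.8% in these data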;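 further: cells exposed to compound for 20 h before luminescence read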
# Hits are given with their value; – = inactive; · = no result shown; + = active, no number. Compounds with a hit are over-represented: about 2.7% of the library has one in this group of screens.
SMILES,Hck Nef HTS,TbHK1 inh,14-3-3 Bad inh,Mdm2 ligase inh,Wee1 degr inh
CC12CC3(C)CC(C)(C1)CC(C(=O)NCC(=O)O)(C2)C3,–,–,–,–,–
CC1(C)Cc2ccccc2/C(=C/C(=O)N2CCCCCC2)N1,–,–,74,·,–
Cc1[nH]nc(Nc2ccc(Br)cc2)c1[N+](=O)[O-],–,–,–,–,9.2
CC1(C)CCCN(C(=O)c2coc(=O)c(Br)c2)C1,–,–,–,–,–
Cc1noc(C)c1COc1ccc(C(=O)Nc2cccnc2)cc1,–,–,79,–,–
COc1ccccc1OCC(=O)N/N=C1\CCCCc2ccccc21,–,–,–,–,–
Cc1cccc2nc(COc3ccc4ccccc4c3Br)cn12,–,–,–,·,11
Nc1nc(Br)c2c(F)cccc2c1-c1ccc(F)cc1,–,–,–,–,–
O=S(=O)(c1ccc(Br)s1)N1CCN(c2ccccn2)CC1,–,–,85.3,–,–
COC1=CC(=O)CC(C)C12Oc1c(Cl)c(OC)cc(OC)c1C2=O (stereo not given),–,–,77,·,–
Cc1ccc(-c2nc3ccccc3[nH]2)cc1NC(=O)c1ccco1,–,–,–,–,–
Cc1ccc(C)c(-n2c(=O)c(C#N)cc3c(=O)n4ccccc4nc32)c1,+,–,–,–,–
CC(C)n1c(NCc2cccs2)nc2ccccc21,–,–,–,–,8.8
CCCC(C(=O)Nc1nccs1)c1ccccc1 (stereo not given),–,–,–,–,–
O=C(O)CSc1nc2ccccc2o1,–,–,–,–,–
Cc1ccc(NC(=O)c2ccco2)c(NC(=O)Cc2cccs2)c1,–,–,–,–,–
CCc1ccc(CN2CCN(S(=O)(=O)Cc3ccccc3)CC2)cc1,–,–,79,–,–
CCCC(c1nnnn1CCOC)N1CCN(C(=O)c2ccco2)CC1 (stereo not given),–,–,81,–,–
CC(C)n1cnc2cc(NCc3ccccn3)ccc21,–,–,–,–,–
Cc1ccc(C)c2[nH]c(=O)c(CN(CC3CCCO3)C(=O)NC3CCCCC3)cc12 (stereo not given),–,–,–,–,–
Cc1c(Cl)cccc1NC(=O)CNCc1ccccc1F,–,–,–,–,–
COc1ccc(/C=N/NC(=O)c2cc(C3CC3)[nH]n2)cc1OC,–,–,–,–,–
CC1(OC(=O)CCc2ccccc2)C(=O)C=C2C=C(c3ccsc3)OC=C2C1=O (stereo not given),71.2,–,–,–,·
Cc1ccc(NC(=O)CCC(=O)OCc2ccc(Br)cc2)cc1,–,–,–,–,–
COc1ccc(CCn2c(C3CCCCC3)nc3c(c(=O)c4ccccc4n3C)c2=O)cc1,–,–,–,–,–
SMILES,Hck Nef HTS,TbHK1 inh,14-3-3 Bad inh,Mdm2 ligase inh,Wee1 degr inh
CCN(CC)C(=S)SC1=CCS(=O)(=O)C1,–,–,–,–,10
COc1ccc(OC(C)C(=O)Nc2ccccc2C(F)(F)F)cc1 (stereo not given),–,–,–,262,–
Cc1cc(C(=O)Nc2cnc3ccccc3c2)ccc1[N+](=O)[O-],–,–,–,–,9.1
NC(=O)c1cnn2c(C(F)(F)F)cc(-c3ccc(F)cc3)nc12,–,–,–,–,–
COc1cc(OC)c2nc(C)c3c(c2c1)N(c1ccc(O)cc1)CC3,–,–,–,–,–
COc1ccc(-n2nnnc2SCC(=O)Nc2nc3c(s2)CCCC3)cc1,–,–,–,–,–
O=C(O)[C@@H](c1ccccc1)N1Cc2ccccc2C1=O,–,–,91.6,–,–
COc1ccccc1CC(=O)NNS(=O)(=O)c1ccc([N+](=O)[O-])cc1,–,–,–,–,–
Cc1cc(C)n(CC(O)COc2ccc(OCC(O)Cn3nc(C)cc3C)cc2)n1 (stereo not given),–,–,·,·,–
O=C(C(c1ccccc1)c1ccccc1)N1CCN(Cc2ccccn2)CC1,–,–,71.0,–,–
